# From ChEMBL document CHEMBL1649111, “Restoration of susceptibility of intracellular methicillin-resistant Staphylococcus aureus to beta-lactams: comparison of strains, cells, and antibiotics” (Antimicrob Agents Chemother, 2008)
# Columns and labels:
# [1] = system: Staphylococcus aureus; assay: Antimicrobial activity against constitutive beta-lactamase negative methicillin-resistant Staphylococcus aureus COL NRS100 by broth microdilution method at pH 7.4; format: functional
# [2] = system: Staphylococcus aureus; assay: Antimicrobial activity against hospital acquired methicillin-resistant Staphylococcus aureus ATCC 33591 by broth microdilution method at pH 7.4; format: functional
# Procedure, shortened: (§1)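 Minimal inhibitory concentration by broth microdilution at pH 7.4, read in mg/liter. The MRSA genotype was confirmed by mecA PCR, and the SCCmec subgroup was assigned by multiplex PCR.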
# [3] = system: Staphylococcus aureus; assay: Antimicrobial activity against Panton-valentine leukocidin positive community acquired methicillin-resistant Staphylococcus aureus N4042228 by broth microdilution method at pH 5.5; format: functional
# [4] = system: Staphylococcus aureus; assay: Antimicrobial activity against hospital acquired methicillin-resistant and vancomycin-intermediate Staphylococcus aureus NRS126 obtained from bloodstream infection of patient infected in human THP-1 cells assessed as increase in bacterial count from original inoculum at low compound concentration after 24 hrs at pH 5.5; format: functional
# Procedure, shortened: (§2)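 Bacteria phagocytosed by unactivated human THP-1 macrophages, then incubated 24 h with extracellular antibiotic at about 0.01× to 100× the pH 5.5 broth MIC. CFU per mg cell protein counted against the original inoculum, n = 3. A Hill-equation fit (slope factor 1) gave Emin and Emax, extrapolated to infinitely low and high concentration, and EC50. Static concentration was graphically interpolated.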
# [5] = system: Staphylococcus aureus; assay: Antimicrobial activity against hospital acquired methicillin-resistant Staphylococcus aureus N4120210 obtained from urinary tract infection patient by broth microdilution method at pH 5.5; format: functional; conditions: N4120210, Urine
# [6] = system: Staphylococcus aureus; assay: (§3) Antimicrobial activity against Panton-valentine leukocidin positive community acquired methicillin-resistant Staphylococcus aureus NRS192 obtained from patient with pneumonia and septic arthritis infected in human THP-1 cells assessed as decrease in bacterial growth after 24 hrs at pH 5.5; format: functional, organism-based; conditions: NRS192, THP-1, 24 h; procedure, shortened: as §2
# [7] = Chemical stability of the compound assessed as compound remaining after 24 hrs PBS buffer by HPLC analysis at pH 5.5; format: physicochemical; conditions: read-out: Activity
# Procedure, shortened: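 Drug at 50 mg/liter initial concentration incubated 24 h at 37°C in buffered medium at pH 7.4 or 5.5. Remaining drug measured by HPLC signal disappearance; mobile phase 25 mM phosphate buffer pH 6.7 with acetonitrile (75:25).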
# [8] = system: Staphylococcus aureus; assay: Antimicrobial activity against beta-lactamase negative methicillin-susceptible Staphylococcus aureus ATCC 25923 infected in human THP-1 cells assessed as increase in bacterial count from original inoculum at low compound concentration after 24 hrs at pH 5.5; format: functional
# Procedure, shortened: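 MSSA ATCC 25923 phagocytized by unactivated THP-1 macrophages; extracellular antibiotic from about 0.01× to 100× the broth MIC at pH 5.5, with gentamicin 0.5 mg/liter to block extracellular growth. CFU per mg cell protein counted at 24 h vs. original inoculum (n = 3). A Hill equation (slope factor 1) gives Emin/Emax, extrapolated to infinitely low/high concentration. Static concentration is read by graphical interpolation.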
# [9] = system: Staphylococcus aureus; assay: Antimicrobial activity against hospital acquired methicillin-resistant Staphylococcus aureus HMC546 by broth microdilution method at pH 5.5; format: functional
# [10] = system: Staphylococcus aureus; assay: Antimicrobial activity against hospital acquired methicillin-resistant Staphylococcus aureus N4120032 obtained from wound infection of patient by broth microdilution method at pH 5.5; format: functional
# [11] = system: Staphylococcus aureus; assay: Antimicrobial activity against hospital acquired methicillin-resistant Staphylococcus aureus ATCC 33591 infected in human THP-1 cells assessed as decrease in bacterial count from original inoculum at high compound concentration after 24 hrs at pH 7.4; format: functional
# [12] = system: Staphylococcus aureus; assay: as §3, with “count from original inoculum at high compound concentration” for “growth”; format: functional; procedure, shortened: as §2
# [13] = system: Staphylococcus aureus; assay: Bacteriostatic activity against hospital acquired methicillin-resistant Staphylococcus aureus N4120210 infected in human THP-1 cells assessed as decrease in bacterial growth after 24 hrs at pH 5.5; format: functional
# Procedure, shortened: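 Human THP-1 macrophages infected with each S. aureus strain. Cloxacillin added extracellularly at about 0.01× to 100× the broth MIC measured at pH 5.5, with gentamicin 0.5 mg/liter to stop extracellular growth. Incubated 24 h. CFU counted per mg cell protein as change from the post-phagocytosis inoculum, n = 3. Emin, Emax and EC50 from a Hill fit; static concentration by graphical interpolation.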
# [14] = system: Staphylococcus aureus; assay: Antimicrobial activity against hospital acquired methicillin-resistant Staphylococcus aureus ATCC 33591 infected in human THP-1 cells assessed as decrease in bacterial growth after 24 hrs at pH 7.4; format: functional, organism-based; conditions: ATCC 33591, THP-1, 24 h
# [15] = system: Staphylococcus aureus; assay: Antimicrobial activity against hospital acquired methicillin-resistant Staphylococcus aureus N4120032 obtained from wound infection of patient by broth microdilution method at pH 7.4; format: functional; procedure, shortened: as §1
# [16] = system: Staphylococcus aureus; assay: Antimicrobial activity against intracellular beta-lactamase negative methicillin-susceptible Staphylococcus aureus ATCC 25923 infected in human keratinocytes assessed as decrease in bacterial growth after 24 hrs at pH 7.4; format: functional, organism-based; conditions: ATCC 25923, 24 h
# Procedure, shortened: (§4)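 Primary human skin keratinocytes or Calu-3 bronchial epithelial cells, given an inoculum of 5 × 10⁷ to 1 × 10⁸ bacteria/ml and 2 h for internalization. Post-phagocytosis load 1.5 × 10⁶ to 3.0 × 10⁶ CFU per mg cell protein. Cloxacillin dose range in mg/liter for 24 h, n = 3. Hill-derived Emin, Emax and EC50; static concentration interpolated.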
# [17] = system: Staphylococcus aureus; assay: Antimicrobial activity against animal acquired methicillin-resistant Staphylococcus aureus N7112046 infected in human THP-1 cells assessed as increase in bacterial count from original inoculum at low compound concentration after 24 hrs at pH 5.5; format: functional; procedure, shortened: as §2
# [18] = system: Staphylococcus aureus; assay: Antimicrobial activity against hospital acquired methicillin-resistant and vancomycin-intermediate Staphylococcus aureus NRS18 obtained from patient with wound, skin and soft tissue infection by broth microdilution method at pH 7.4; format: functional; procedure, shortened: as §1
# [19] = system: Staphylococcus aureus; assay: Antimicrobial activity against hospital acquired methicillin-resistant Staphylococcus aureus N4120032 obtained from wound infection of patient infected in human THP-1 cells assessed as increase in bacterial count from original inoculum at low compound concentration after 24 hrs at pH 5.5; format: functional; procedure, shortened: as §2
# [20] = system: Staphylococcus aureus; assay: Bacteriostatic activity against intracellular hospital acquired methicillin-resistant Staphylococcus aureus ATCC 33591 infected in human Calu3 cells assessed as decrease in bacterial growth after 24 hrs at pH 7.4; format: functional, Calu-3; procedure, shortened: as §4
# [21] = system: Staphylococcus aureus; assay: Antimicrobial activity against Panton-valentine leukocidin positive community acquired methicillin-resistant Staphylococcus aureus N4090440 obtained from wound infection of patient by broth microdilution method at pH 7.4; format: functional; procedure, shortened: as §1
# [22] = system: Staphylococcus aureus; assay: Antimicrobial activity against intracellular hospital acquired methicillin-resistant Staphylococcus aureus ATCC 33591 infected in activated human THP-1 cells assessed as increase in bacterial count from original inoculum at low compound concentration after 24 hrs at pH 7.4; format: functional
# Procedure, shortened: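 THP-1 cells activated by 24-h culture with phorbol myristate acetate 2 mg/liter, then infected like unactivated THP-1. Cloxacillin dose range in mg/liter for 24 h. CFU per mg cell protein relative to the original inoculum, n = 3. Emin and Emax extrapolated from a Hill fit (slope 1), with EC50 as total drug; static concentration by graphical interpolation.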
# [23] = system: Staphylococcus aureus; assay: Antimicrobial activity against hospital acquired methicillin-resistant and vancomycin-intermediate Staphylococcus aureus VRS2 obtained from patient with wound, skin and soft tissue infection by broth microdilution method at pH 7.4; format: functional; procedure, shortened: as §1
# [24] = system: Staphylococcus aureus; assay: Antimicrobial activity against Panton-valentine leukocidin positive community acquired methicillin-resistant Staphylococcus aureus N4042228 by broth microdilution method at pH 7.4; format: functional; procedure, shortened: as §1
compound,measurement,setting,value
Cc1onc(-c2ccccc2Cl)c1C(=O)N[C@@H]1C(=O)N2[C@@H]1SC(C)(C)[C@@H]2C(=O)O [CLOXACILLIN],MIC,[1],> 512 mg/L
same,MIC,[2],16 mg/L
same,MIC,[3],0.03 mg/L
same,log10cfu,[4],2.76
same,MIC,[5],0.06 mg/L
same,EC50,[6],6.07 ×MIC
same,remaining at 24 h,[7],93.3%
same,log10cfu,[8],1.96
same,MIC,[9],0.25 mg/L
same,MIC,[10],0.06 mg/L
same,log10cfu,[11],0.55
same,log10cfu,[12],0.68
same,Activity,[13],35.5 ×MIC
same,EC50,[14],0.26 mg/L
same,MIC,[15],1 mg/L
same,EC50,[16],0.42 mg/L
same,log10cfu,[17],1.84
same,MIC,[18],8 mg/L
same,log10cfu,[19],2.63
same,Activity,[20],1 mg/L
same,MIC,[21],0.5 mg/L
same,log10cfu,[22],2.15
same,MIC,[23],32 mg/L
same,MIC,[24],0.5 mg/L
